Measured values reported in ChEMBL document CHEMBL1955714, “Synthesis and antidiabetic performance of β-amino ketone containing nabumetone moiety” (Bioorg Med Chem, 2012).
≈ marks a conversion by molar mass, not a printed value.

Legend:
[1] = species on record: Rattus norvegicus; test: Inhibition of rat intestine alpha-glucosidase using maltose as substrate after 10 mins by spectrometric analysis relative to acarbose; parameters: concentration or dose not given beside the values
Method in brief: (§1)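 Enzyme and sample were preincubated at 37 °C for 10 min. Then 0.1 mol L-1 maltose was added and incubated 10 min at room temperature. The reaction was stopped and OD read at 490 nm. Blank (no enzyme, no sample) and negative (no sample) controls were run alongside.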

[2] = biological target: Peroxisome proliferator-activated receptor (Homo sapiens) (UniProt P37231+Q07869+Q03181); test: Activation of PPAR in human HepG2 cells at 10 ug/ml after 24 hrs by luciferase reporter gene assay relative to rosiglitazone; format: cell-based
Method in brief: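 HepG2 cells in low-glucose DMEM with 100 U mL-1 streptomycin/penicillin, plated at 1.5 × 10⁴ per well a day before transfection. At 70% confluence they were co-transfected with pPPRE-Luc (firefly) and phRL-TK (renilla). After 24 h the medium was replaced with sample-containing medium, with rosiglitazone as positive control. Dual firefly/renilla luciferase was read after a further 24 h; untransfected cells served as blank.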

[3] = Inhibition of rat intestine alpha-glucosidase using maltose as substrate after 10 mins by spectrometric analysis; method in brief: as §1
[4] = biological target: T1, Peroxisome proliferator-activated receptor (Homo sapiens, UniProt P37231+Q07869+Q03181); test: Activation of PPAR in human HepG2 cells after 24 hrs by luciferase reporter gene assay; format: cell-based
T1 sequence (P37231 whole entry): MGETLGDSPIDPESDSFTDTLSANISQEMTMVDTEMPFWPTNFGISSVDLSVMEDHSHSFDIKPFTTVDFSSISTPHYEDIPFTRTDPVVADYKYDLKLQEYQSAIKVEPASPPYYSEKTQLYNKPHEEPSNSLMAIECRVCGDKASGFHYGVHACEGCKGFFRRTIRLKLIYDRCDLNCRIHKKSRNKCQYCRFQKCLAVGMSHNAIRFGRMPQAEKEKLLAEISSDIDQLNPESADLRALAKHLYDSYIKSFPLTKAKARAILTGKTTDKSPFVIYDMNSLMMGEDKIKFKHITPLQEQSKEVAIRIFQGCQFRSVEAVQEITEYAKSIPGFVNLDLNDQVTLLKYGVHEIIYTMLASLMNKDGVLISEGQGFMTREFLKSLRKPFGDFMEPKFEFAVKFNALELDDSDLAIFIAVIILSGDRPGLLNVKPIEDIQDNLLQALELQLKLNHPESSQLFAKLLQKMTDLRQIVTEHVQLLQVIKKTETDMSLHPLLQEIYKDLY
T1 sequence (Q07869 whole entry): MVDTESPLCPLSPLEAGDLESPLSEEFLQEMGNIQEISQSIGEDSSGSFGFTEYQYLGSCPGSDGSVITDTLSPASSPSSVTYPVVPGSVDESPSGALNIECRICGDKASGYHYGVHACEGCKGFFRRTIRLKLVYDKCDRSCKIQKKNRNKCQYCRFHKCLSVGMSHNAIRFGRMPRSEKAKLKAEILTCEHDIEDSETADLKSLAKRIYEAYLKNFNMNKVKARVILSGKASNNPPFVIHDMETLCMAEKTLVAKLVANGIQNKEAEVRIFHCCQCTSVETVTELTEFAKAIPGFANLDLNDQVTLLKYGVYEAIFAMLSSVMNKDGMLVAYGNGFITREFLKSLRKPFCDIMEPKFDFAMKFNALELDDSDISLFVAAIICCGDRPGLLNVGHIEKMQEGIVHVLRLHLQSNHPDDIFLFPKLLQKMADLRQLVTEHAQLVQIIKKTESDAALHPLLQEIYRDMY
T1 sequence (Q03181 whole entry): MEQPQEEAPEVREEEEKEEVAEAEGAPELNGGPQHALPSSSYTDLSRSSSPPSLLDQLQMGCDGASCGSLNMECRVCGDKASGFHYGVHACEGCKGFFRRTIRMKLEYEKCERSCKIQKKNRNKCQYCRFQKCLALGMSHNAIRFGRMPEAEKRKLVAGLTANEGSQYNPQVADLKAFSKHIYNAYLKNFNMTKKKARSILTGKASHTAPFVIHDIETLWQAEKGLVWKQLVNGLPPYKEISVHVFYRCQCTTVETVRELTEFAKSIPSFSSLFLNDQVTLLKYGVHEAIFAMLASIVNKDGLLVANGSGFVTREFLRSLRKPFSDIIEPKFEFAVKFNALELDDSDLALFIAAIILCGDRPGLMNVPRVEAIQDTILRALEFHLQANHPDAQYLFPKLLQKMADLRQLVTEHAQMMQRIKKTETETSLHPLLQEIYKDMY

Compound COc1ccc2cc(CCC(=O)CC(Nc3ccc(S(=O)(=O)Nc4cc(C)on4)cc3)c3ccc(C)cc3)ccc2c1 (centres undefined) has an inhibition [1] of 15.8% and an Activity [2] of 58.5%.
Work on COc1ccc2cc(CCC(=O)CC(Nc3cc(C)on3)c3ccc(Br)cc3)ccc2c1 (centres undefined) yielded an inhibition [1] of 1.42% and an Activity [2] of 2.87%.
Work on COc1ccc2cc(CCC(=O)CC(Nc3ccc(S(=O)(=O)Nc4cc(C)on4)cc3)c3ccc(O)cc3)ccc2c1 (centres undefined) yielded an inhibition [1] of 7.07% and an Activity [2] of 13.8%.
COc1ccc2cc(CCC(=O)CC(Nc3cc(C)on3)c3ccc(Cl)c(Cl)c3)ccc2c1 (centres undefined) showed an inhibition [1] of 22.3% and an Activity [2] of 5.37%.
With COc1ccc2cc(CCC(=O)CC(Nc3ccc(S(=O)(=O)Nc4cc(C)on4)cc3)c3ccc(Cl)cc3)ccc2c1 (centres undefined) the inhibition [1] was 44.2% and the Activity [2] was 3.92%.
COc1ccc(C(CC(=O)CCc2ccc3cc(OC)ccc3c2)Nc2ccc(S(=O)(=O)Nc3cc(C)on3)cc2)cc1 (centres undefined) showed an inhibition [1] of 50.8% and an Activity [2] of 48.4%.
Compound COc1ccc2cc(CCC(=O)CC(Nc3cc(C)on3)c3ccc(C)cc3)ccc2c1 (centres undefined) has an inhibition [1] of 7.23% and an Activity [2] of 11.5%.
With COc1ccc2cc(CCC(=O)CC(Nc3ccc(S(N)(=O)=O)cc3)c3ccco3)ccc2c1 (centres undefined) the inhibition [1] was 46.8% and the Activity [2] was 6.64%.
Work on COc1ccc2cc(CCC(=O)CC(Nc3ccc(S(N)(=O)=O)cc3)c3ccc4cc(OC)ccc4c3)ccc2c1 (centres undefined) yielded an inhibition [1] of 6.39% and an Activity [2] of 19.1%.
With COc1ccc2cc(CCC(=O)CC(Nc3ccc(S(=O)(=O)Nc4cc(C)on4)cc3)c3cccc(C)c3)ccc2c1 (centres undefined) the IC50 [3] was 3.24 µg/mL (≈ 5.55 µM), the inhibition [1] was 70.5% and the Activity [2] was 68.4%.
Compound COc1ccc(C(CC(=O)CCc2ccc3cc(OC)ccc3c2)Nc2cc(C)on2)cc1 (centres undefined) has an inhibition [1] of 10.8% and an Activity [2] of 3.13%.
With COc1ccc2cc(CCC(=O)CC(Nc3ccc(S(N)(=O)=O)cc3)c3ccc(Cl)cc3)ccc2c1 (centres undefined) the IC50 [3] was 4.07 µg/mL (≈ 7.78 µM), the EC50 [4] was 6.74 µg/mL (≈ 12.9 µM) and the inhibition [1] was 66.3%. For the same compound, the Activity [2] was 71.9%.
With COc1ccc2cc(CCC(=O)CC(Nc3cc(C)on3)c3ccc(O)cc3)ccc2c1 (centres undefined) the inhibition [1] was 21.4% and the Activity [2] was 5.3%.
COc1ccc2cc(CCC(=O)CC(Nc3ccc(S(=O)(=O)Nc4cc(C)on4)cc3)c3cccc([N+](=O)[O-])c3)ccc2c1 (centres undefined) showed an inhibition [1] of 41.6% and an Activity [2] of 81.8%.
Compound COc1ccc2cc(CCC(=O)CC(Nc3ccc(S(N)(=O)=O)cc3)c3ccc(Cl)c(Cl)c3)ccc2c1 (centres undefined) has an inhibition [1] of 34.8% and an Activity [2] of 45.8%.
Work on COc1ccc2cc(CCC(=O)CC(Nc3cc(C)on3)c3cccc(C)c3)ccc2c1 (centres undefined) yielded an inhibition [1] of 10.2% and an Activity [2] of 12.7%.
Compound COc1ccc2cc(CCC(=O)CC(Nc3ccc(S(N)(=O)=O)cc3)c3ccccc3)ccc2c1 (centres undefined) has an inhibition [1] of 41.7% and an Activity [2] of 61%.
Compound COc1ccc2cc(CCC(=O)CC(Nc3cc(C)on3)c3ccc(Cl)cc3Cl)ccc2c1 (centres undefined) has an inhibition [1] of 13% and an Activity [2] of 11.5%.
In the case of COc1ccc2cc(CCC(=O)CC(Nc3ccc(S(N)(=O)=O)cc3)c3ccc(O)cc3)ccc2c1 (centres undefined), the IC50 [3] is reported as 4.14 µg/mL (≈ 8.2 µM), the EC50 [4] is reported as 5.56 µg/mL (≈ 11 µM) and the inhibition [1] is reported as 52.8%. It also gave an Activity [2] of 73.4%.
COc1ccc2cc(CCC(=O)CC(Nc3cc(C)on3)c3cccc(Cl)c3)ccc2c1 (centres undefined) showed an inhibition [1] of 26.3% and an Activity [2] of 4.86%.
Compound COc1ccc2cc(CCC(=O)CC(Nc3cc(C)on3)c3ccc4c(c3)OCO4)ccc2c1 (centres undefined) has an inhibition [1] of 0.35% and an Activity [2] of 12.6%.
With COc1ccc2cc(CCC(=O)CC(Nc3ccc(S(=O)(=O)Nc4cc(C)on4)cc3)c3ccc(Cl)cc3Cl)ccc2c1 (centres undefined) the inhibition [1] was 20.3% and the Activity [2] was 64.5%.
